ChEMBL document CHEMBL1156308 (J Med Chem, 2010)

Experiments:
[1] = Biodistribution in baboon heart at 340 mg, iv after 15 mins; format: ADME, organism-based; conditions: papio hamadryas, read-out: Drug uptake
Method in brief: (§1)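 Four anesthetized baboons were given ketamine 10 mg/kg i.m., with anesthesia held on O2, N2O and isoflurane 1–4%. They received a micro dose of the [11C]-labeled drug i.v. via a radial arm vein, followed by torso PET. TACs came from manually drawn organ ROIs and are reported as %ID/cc. µg/ml values were estimated from a 20 mg/kg dose and a 17 kg baboon, assuming the signal is intact drug.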

[2] = Biodistribution in baboon lung at 340 mg, iv after 15 mins; format: ADME, organism-based; conditions: papio hamadryas, read-out: Drug uptake; method in brief: as §1
[3] = Biodistribution in baboon kidney cortex at 340 mg, iv after 15 mins; format: ADME, organism-based; conditions: papio hamadryas, read-out: Drug uptake; method in brief: as §1
[4] = Biodistribution in baboon kidney medulla at 340 mg, iv after 15 mins; format: ADME, organism-based; conditions: papio hamadryas, read-out: Drug uptake; method in brief: as §1
[5] = Biodistribution in baboon liver at 340 mg, iv after 15 mins; format: ADME, organism-based; conditions: papio hamadryas, read-out: Drug uptake; method in brief: as §1
[6] = Biodistribution in baboon plasma at 340 mg, iv after 15 mins; format: ADME, organism-based; conditions: papio hamadryas, read-out: Drug uptake
Method in brief: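 Anesthetised baboons (ketamine 10 mg/kg i.m.; oxygen, nitrous oxide and isoflurane 1–4% during scanning) got a micro dose of [11C]-labelled drug i.v. via a radial arm vein; arterial blood was sampled serially over 90 min. Plasma %ID/cc was converted to µg/ml from the listed dose over a 17 kg baboon, assuming the signal is intact drug.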

[7] = Biodistribution in baboon heart at 340 mg, iv after 30 mins; format: ADME, organism-based; conditions: papio hamadryas, read-out: Drug uptake; method in brief: as §1
[8] = Biodistribution in baboon lung at 340 mg, iv after 30 mins; format: ADME, organism-based; conditions: papio hamadryas, read-out: Drug uptake; method in brief: as §1
[9] = Biodistribution in baboon kidney cortex at 340 mg, iv after 30 mins; format: ADME, organism-based; conditions: papio hamadryas, read-out: Drug uptake; method in brief: as §1
[10] = Biodistribution in baboon kidney medulla at 340 mg, iv after 30 mins; format: ADME, organism-based; conditions: papio hamadryas, read-out: Drug uptake; method in brief: as §1
[11] = Biodistribution in baboon liver at 340 mg, iv after 30 mins; format: ADME, organism-based; conditions: papio hamadryas, read-out: Drug uptake; method in brief: as §1
[12] = Biodistribution in baboon plasma at 340 mg, iv after 30 mins; format: ADME, organism-based; conditions: papio hamadryas, read-out: Drug uptake
Method in brief: (§2)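 Anaesthetised baboons received [11C]-labelled drug i.v. (radial arm vein) by PET protocol. Arterial blood was drawn from a popliteal catheter every 5 s for 2 min, then at 2–90 min. Plasma activity is given as %ID/cc. µg/ml values were estimated from the human daily dose per kg scaled to a 17 kg baboon, assuming signal comes from intact drug.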

[13] = Biodistribution in baboon heart at 340 mg, iv after 60 mins; format: ADME, organism-based; conditions: papio hamadryas, read-out: Drug uptake; method in brief: as §1
[14] = Biodistribution in baboon lung at 340 mg, iv after 60 mins; format: ADME, organism-based; conditions: papio hamadryas, read-out: Drug uptake; method in brief: as §1
[15] = Biodistribution in baboon kidney cortex at 340 mg, iv after 60 mins; format: ADME, organism-based; conditions: papio hamadryas, read-out: Drug uptake; method in brief: as §1
[16] = Biodistribution in baboon kidney medulla at 340 mg, iv after 60 mins; format: ADME, organism-based; conditions: papio hamadryas, read-out: Drug uptake; method in brief: as §1
[17] = Biodistribution in baboon liver at 340 mg, iv after 60 mins; format: ADME, organism-based; conditions: papio hamadryas, read-out: Drug uptake; method in brief: as §1
[18] = Biodistribution in baboon plasma at 340 mg, iv after 60 mins; format: ADME, organism-based; conditions: papio hamadryas, read-out: Drug uptake; method in brief: as §2
[19] = Biodistribution in baboon heart at 340 mg, iv after 90 mins; format: ADME, organism-based; conditions: papio hamadryas, read-out: Drug uptake; method in brief: as §1
[20] = Biodistribution in baboon lung at 340 mg, iv after 90 mins; format: ADME, organism-based; conditions: papio hamadryas, read-out: Drug uptake; method in brief: as §1
[21] = Biodistribution in baboon kidney cortex at 340 mg, iv after 90 mins; format: ADME, organism-based; conditions: papio hamadryas, read-out: Drug uptake; method in brief: as §1
[22] = Biodistribution in baboon kidney medulla at 340 mg, iv after 90 mins; format: ADME, organism-based; conditions: papio hamadryas, read-out: Drug uptake; method in brief: as §1
[23] = Biodistribution in baboon liver at 340 mg, iv after 90 mins; format: ADME, organism-based; conditions: papio hamadryas, read-out: Drug uptake; method in brief: as §1
[24] = Biodistribution in baboon plasma at 340 mg, iv after 90 mins; format: ADME, organism-based; conditions: papio hamadryas, read-out: Drug uptake; method in brief: as §2
[25] = Biodistribution in baboon whole brain at 340 mg, iv after 30 mins; format: ADME, organism-based; conditions: papio hamadryas, read-out: Drug uptake
Method in brief: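 Brain PET was acquired for 90 min after i.v. [11C]-labeled drug in anesthetized baboons (ketamine 10 mg/kg i.m.; O2/N2O/isoflurane 1–4%). The whole-brain ROI TAC is reported as %ID/cc. µg/ml was estimated assuming a 20 mg/kg dose, a 17 kg baboon, and that the signal is intact drug. Arterial blood was sampled over 90 min.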

[26] = Biodistribution in baboon whole brain at 340 mg, iv after 60 mins; format: ADME, organism-based; conditions: papio hamadryas, read-out: Drug uptake
Method in brief: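 Baboons were anesthetized with ketamine 10 mg/kg i.m., then maintained on O2, N2O and isoflurane 1–4%. The [11C]-labeled drug was given i.v. as a micro dose through a radial arm vein. PET was acquired for 90 min. Whole-brain ROI time-activity curves were read in %ID/cc, and µg/ml was estimated assuming a 20 mg/kg dose, a 17 kg baboon and signal from intact drug.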

[27] = Biodistribution in baboon whole brain at 340 mg, iv after 90 mins; format: ADME, organism-based; conditions: papio hamadryas, read-out: Drug uptake
Method in brief: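 Brain PET ran 90 min after i.v. [11C]-labelled drug in anaesthetised baboons. Whole-brain regions of interest gave time-activity curves in %ID/cc. µg/ml values were estimated from baboon weight (17 kg) and the recommended human daily dose per kg, assuming signal comes from intact drug.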

[28] = Plasma protein binding in baboon; format: ADME, cell-free; conditions: papio hamadryas, read-out: PPB (converted)
Method in brief: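 [11C]-labelled drug was incubated 10 min at room temperature in pooled plasma from at least 4 baboons. Total radioactivity was counted, then the sample was ultrafiltered by centrifugation (10 min) and the filtrate counted. Result is expressed as % free fraction in plasma.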

[29] = Biodistribution in ip dosed cat brain; format: ADME, organism-based, Felis catus; conditions: in vivo
[30] = Biodistribution in human CSF at 8.5 mg/kg, po after 2 hrs; format: ADME, organism-based, Cerebrospinal fluid; set-up: dose 8.5 mg/kg, route oral; conditions: read-out: Drug uptake
[31] = Biodistribution in human CSF at 108.7 mg, po after 1 hr; format: ADME, organism-based, Cerebrospinal fluid; conditions: read-out: Drug uptake
[32] = Lipophilicity, log D of the compound; format: physicochemical; conditions: octanol/water

Structure (SMILES): N[11C](=O)c1cnccn1
- concentration at 0.25 h [1]: 67.8 µg/mL
- concentration at 0.25 h [2]: 35000 ng/mL
- concentration at 0.25 h [3]: 20500 ng/mL
- concentration at 0.25 h [4]: 617 µg/mL
- concentration at 0.25 h [5]: 36100 ng/mL
- concentration at 0.25 h [6]: 22000 ng/mL
- concentration at 0.5 h [7]: 61.5 µg/mL
- concentration at 0.5 h [8]: 26500 ng/mL
- concentration at 0.5 h [9]: 16600 ng/mL
- concentration at 0.5 h [10]: 474 µg/mL
- concentration at 0.5 h [11]: 27000 ng/mL
- concentration at 0.5 h [12]: 14600 ng/mL
- concentration at 1 h [13]: 57.6 µg/mL
- concentration at 1 h [14]: 22200 ng/mL
- concentration at 1 h [15]: 12600 ng/mL
- concentration at 1 h [16]: 343 µg/mL
- concentration at 1 h [17]: 22000 ng/mL
- concentration at 1 h [18]: 11200 ng/mL
- concentration at 1.5 h [19]: 59.5 µg/mL
- concentration at 1.5 h [20]: 18600 ng/mL
- concentration at 1.5 h [21]: 9930 ng/mL
- concentration at 1.5 h [22]: 229 µg/mL
- concentration at 1.5 h [23]: 19200 ng/mL
- concentration at 1.5 h [24]: 9040 ng/mL
- concentration at 0.5 h [25]: 21000 ng/mL
- concentration at 1 h [26]: 15700 ng/mL
- concentration at 1.5 h [27]: 13700 ng/mL

Structure (SMILES): NNC(=O)c1ccncc1 [ISONIAZID]
- fraction unbound [28]: 0.0537
- Drug uptake [29]: 0.02 µg/g
- concentration at 2 h [30]: 1900 ng/mL
- concentration at 1 h [31]: 310 ng/mL

Structure (SMILES): NC(=O)c1cnccn1 [PYRAZINAMIDE]
- logD [32]: -0.41
- fraction unbound [28]: 0.0868

Structure (SMILES): CO[C@H]1/C=C/O[C@@]2(C)Oc3c(C)c(O)c4c(O)c(c(/C=N/N5CCN(C)CC5)c(O)c4c3C2=O)NC(=O)/C(C)=C\C=C\[C@H](C)[C@H](O)[C@@H](C)[C@@H](O)[C@@H](C)[C@H](OC(C)=O)[C@@H]1C [RIFAMPIN]
- fraction unbound [28]: 0.727
